Assay [1] deals with KB. The experiment in a line: In vitro cytotoxic activity against human KB-VIN10 cell line overexpressing P-gp 170/MDR. In kind it is functional, cell-based. In a few lines:
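Vincristine-selected P-gp170/MDR-overexpressing KB line, maintained with 10 nM vincristine, then grown drug-free for 3 days before use. Log-phase cells seeded at 5000 cells/mL/well, exposed 72 h to various drug concentrations; methylene blue dye readout, IC50 (50% growth inhibition versus control) taken graphically. Mean and SD, at least three independent experiments.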

Assay [2] has as its system TSGH. The experiment in a line: In vitro cytotoxic activity against human TSGH cell line of stomach carcinoma. In kind it is functional, cell-based. In a few lines:
(§1)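 Cells kept in RPMI-1640 with 5% fetal bovine serum; log-phase cells seeded at 5000 cells/mL/well, exposed to various drug concentrations for 72 h. Growth read by methylene blue dye assay; IC50 (50% growth inhibition versus control) derived graphically. Mean and SD of at least three independent experiments.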

In assay [3] the test system is KB. The experiment in a line: In vitro cytotoxic activity against human KB cell line of epidermoid carcinoma. In kind it is functional, cell-based. In outline: as §1
Assay [4] relates to HT-29. The experiment in a line: In vitro cytotoxic activity against human HT-29 cell line of colorectal carcinoma. In kind it is functional, cell-based. In outline:
as §1

Assay [5] concerns the target Tubulin alpha chain (Sus scrofa) (UniProt P02550). The experiment in a line: Ability to inhibit 3[H]Colchicine binding to colchicine-binding domain of tubulin; Strong inhibition.
Assay [6] has as its target Tubulin (Bos taurus, UniProt Q6B856+Q862L2+Q862F3). The experiment in a line: Inhibitory concentration required against MAP-rich tubulin polymerization. The assay is classed as functional.
Assay [7] concerns the target Tubulin alpha chain (Sus scrofa) (UniProt P02550). The experiment in a line: Ability to inhibit 3[H]Colchicine binding to colchicine-binding domain of tubulin; Weak inhibition.
The target is the same in assay [8]. The experiment in a line: Ability to inhibit 3[H]Colchicine binding to colchicine-binding domain of tubulin; effective inhibition.

17 compounds from ChEMBL document CHEMBL1137079, “Synthesis and structure-activity relationships of 3-aminobenzophenones as antimitotic agents” (J Med Chem, 2004) can be followed below.

For orientation: IC50 means the concentration needed to halve the response being measured. Lower therefore signals greater potency in that assay.

The structures appear in SMILES notation. Where only a bound is given, the exact number is not on record here.

Chain of Tubulin alpha chain (Sus scrofa) (P02550 whole entry, looked up, the tested form may be a part): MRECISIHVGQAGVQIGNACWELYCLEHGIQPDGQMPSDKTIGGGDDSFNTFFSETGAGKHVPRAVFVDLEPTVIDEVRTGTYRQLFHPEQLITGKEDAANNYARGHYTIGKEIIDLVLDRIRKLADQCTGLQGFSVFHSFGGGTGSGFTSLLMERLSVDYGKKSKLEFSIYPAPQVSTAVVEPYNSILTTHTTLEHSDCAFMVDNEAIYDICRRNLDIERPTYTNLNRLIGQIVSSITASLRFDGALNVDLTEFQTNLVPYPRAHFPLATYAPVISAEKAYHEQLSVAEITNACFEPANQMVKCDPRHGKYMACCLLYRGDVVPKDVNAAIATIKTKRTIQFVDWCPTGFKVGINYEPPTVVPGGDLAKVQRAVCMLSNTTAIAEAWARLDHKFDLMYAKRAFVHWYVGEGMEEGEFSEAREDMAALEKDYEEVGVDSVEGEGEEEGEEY

As for `COc1ccc(/C=C\c2cc(OC)c(OC)c(OC)c2)cc1O` [COMBRETASTATIN A4], the IC50 in assay [1] was found to be 2.4 nM; in assay [2] it was 45 nM; in assay [3], 2.1 nM; in assay [4] it was 260 nM.
As for `COc1ccc(C(=O)c2cc(OC)c(OC)c(OC)c2)c(N)c1`, the IC50 amounted to 24 nM in assay [1]; 26 nM in assay [2]; 32 nM in assay [3]; 42 nM in assay [4]; 0.4 µM in assay [6]. Moreover, the inhibition entry in assay [5] is listed as “Strong inhibition”.
For `COc1ccc(Cc2cc(OC)c(OC)c(OC)c2)cc1N`, the 50% inhibitory concentration (IC50) in assay [1] was over 10000 nM; in assay [2], over 10000 nM; in assay [3], over 10000 nM; in assay [4], over 10000 nM; in assay [6] it was over 50 µM.
On to `COc1ccc(N)cc1C(=O)c1cc(OC)c(OC)c(OC)c1`, for which the IC50 turned out to be 324 nM in assay [1]; 497 nM in assay [2]; 306 nM in assay [3]; 400 nM in assay [4]; 2.9 µM in assay [6]. For the same compound, the inhibition result in assay [7] was “Weak inhibition”.
For the compound `CCCOc1ccc(C(=O)c2cc(OC)c(OC)c(OC)c2)cc1N`, the IC50 in assay [1] was 8600 nM; in assay [2], 4800 nM; in assay [3], 3800 nM; in assay [4] it was 9000 nM; in assay [6], 42 µM.
The like results for `COc1ccc(N)c(C(=O)c2cc(OC)c(OC)c(OC)c2)c1` were, in that order, 352 nM, 100 nM, 127 nM, 148 nM and 1 µM.
The corresponding values for `CCOc1ccc(C(=O)c2cc(OC)c(OC)c(OC)c2)cc1N` are 40 nM, 42 nM, 59 nM, 45 nM and 0.7 µM.
With `COc1cc(C(=O)c2cc(N)ccc2Cl)cc(OC)c1OC`, the IC50 in assay [1] is 125 nM; in assay [2], 157 nM; in assay [3], 180 nM; in assay [4], 163 nM; in assay [6], 0.6 µM. For the same compound, in assay [8], the inhibition result was “effective inhibition”.
As for `COc1cc(C(=O)c2ccc(OC(C)C)c(N)c2)cc(OC)c1OC`, the IC50 came out at 800 nM in assay [1]; 900 nM in assay [2]; 900 nM in assay [3]; 1300 nM in assay [4]; 6.4 µM in assay [6].
Regarding `COc1ccc(C(=O)c2cc(OC)c(OC)c(OC)c2)cc1N`, the half-inhibitory concentration (IC50) in assay [1] is 31 nM; in assay [2], 33 nM; in assay [3], 32 nM; in assay [4], 33 nM; in assay [6], 0.3 µM. Moreover, the inhibition result in assay [5] is on record as “Strong inhibition”.
As for `COc1ccc(C(=O)c2cc(OC)c(OC)c(OC)c2)cc1O` [PHENSTATIN], the IC50 in assay [1] turned out to be 30 nM; in assay [2], 170 nM; in assay [3] it was 30 nM; in assay [4], 560 nM; in assay [6], 0.4 µM.
With `COc1cc(N)cc(C(=O)c2cc(OC)c(OC)c(OC)c2)c1`, the IC50 in assay [1] was 307 nM; in assay [2], 157 nM; in assay [3], 590 nM; in assay [4], 163 nM; in assay [6] it was 2.6 µM.
The corresponding values for `COc1cc(C(=O)c2ccc(Cl)c(N)c2)cc(OC)c1OC` are 3800 nM, 4000 nM, 800 nM, 4000 nM and 11 µM.
With `COc1cc(C(=O)c2cc(N)cc(Cl)c2)cc(OC)c1OC`, the IC50 in assay [1] stood at 2900 nM; in assay [2] it was 1500 nM; in assay [3], 1400 nM; in assay [4], 1900 nM; in assay [6] it was 17 µM.
The corresponding values for `COc1cc(C(=O)c2cc(Cl)ccc2N)cc(OC)c1OC` are 162 nM, 185 nM, 195 nM, 218 nM and 0.1 µM.
The like results for `COc1cc(C(=O)c2ccc(Cl)cc2N)cc(OC)c1OC` were, in that order, 800 nM, 800 nM, 710 nM, 1000 nM and 2.7 µM.
In the case of `COc1ccc(/C=C\c2cc(OC)c(OC)c(OC)c2)cc1N`, the IC50 in assay [1] was 7.5 nM; in assay [2], 7.7 nM; in assay [3], 8.2 nM; in assay [4], 7.9 nM.
